Most compounds without a hit are left out; they make up all but 3.8% or so of the library.
Kir21 block – Kir2.1 (mouse) channel inhibition | B-score at 10 µM | AID 1672 | P35561 | 0.85% of 310,000 active | HEK293-Kir2.1, FluxOR thallium flux fluorescence; stronger effect = lower value;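 active means fluorescence ratio B-score at or below minus 3 SD of library scores, with starting-brightness B-score within 2 SD, cut at about -4.2 in these data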;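 further: channel flux triggered by added potassium and thallium sulfate stimulus; B-score of peak minus minimum fluorescence over baseline after thallium stimulus; more negative B-score means stronger Kir2.1 block with less thallium influx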
KCNQ1 act – potentiates or activates the human KCNQ1 potassium channel | 0.35% of 310,000 active | CHO-K1 KCNQ1, thallium flux FluxOR fluorescence; stronger effect = higher value | B-score at 10 µM | P51787 | AID 2648;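 active means fluorescence ratio B-score, a plate-corrected score, at least three library SD, with initial intensity B-score within 5 SD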
Target sequence (P51787 whole entry, looked up): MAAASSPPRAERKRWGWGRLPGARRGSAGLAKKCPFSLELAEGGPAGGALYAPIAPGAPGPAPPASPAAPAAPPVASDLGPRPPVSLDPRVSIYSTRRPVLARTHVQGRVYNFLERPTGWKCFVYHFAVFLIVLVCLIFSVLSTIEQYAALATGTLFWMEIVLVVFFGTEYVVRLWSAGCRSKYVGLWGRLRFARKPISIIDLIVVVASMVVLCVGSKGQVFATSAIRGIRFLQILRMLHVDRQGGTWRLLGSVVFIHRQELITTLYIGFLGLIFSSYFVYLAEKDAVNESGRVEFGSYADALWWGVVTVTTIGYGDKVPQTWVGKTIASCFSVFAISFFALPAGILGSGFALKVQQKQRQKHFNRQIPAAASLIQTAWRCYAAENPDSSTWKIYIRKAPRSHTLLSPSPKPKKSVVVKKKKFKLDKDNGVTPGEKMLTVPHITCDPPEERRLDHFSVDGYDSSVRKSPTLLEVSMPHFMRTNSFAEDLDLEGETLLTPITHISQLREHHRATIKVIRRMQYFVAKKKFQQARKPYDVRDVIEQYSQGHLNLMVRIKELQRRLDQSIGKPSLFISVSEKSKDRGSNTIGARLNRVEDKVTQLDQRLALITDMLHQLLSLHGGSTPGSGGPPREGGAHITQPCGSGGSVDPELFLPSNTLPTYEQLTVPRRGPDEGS
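Material: CHO-K1 cells stably expressing KCNQ1. Medium: assay buffer for compound exposure, DMSO matched across wells. Reagent: K+/Tl+ depolarizing stimulus. Compound dosing: single-concentration screen. Times: 37 °C overnight plating, 90-min dark dye load, 20-min compound pretreatment. Technique: FluxOR Tl+ flux fluorescence.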
KCNK3 inh – human KCNK3 channel inhibition, primary screen. 0.84% of 340,000 active. CHO-KCNK3 thallium flux, FluxOR fluorescence; stronger effect = lower value. AID 602410. B-score at 10 µM;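 active means B-score under library mean minus 4 SD, starting fluorescence ratio at most library mean plus 5 SD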;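 further: more negative B-score means stronger inhibition of thallium flux through KCNK3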
hERG rescue – shields human hERG channel from block by proarrhythmic agents; AID 1511; CHO-hERG, FluxOR thallium flux, dofetilide IC70 present; 0.51% of 310,000 active; activation (rescue from dofetilide block), less the hit threshold, % at 10 µM; Q12809;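 active means activation above the mean of controls blocked by dofetilide plus 5 SD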;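 further: thallium influx through hERG after potassium depolarization seen as dye fluorescence rise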
KCNQ1 inh – human KCNQ1 channel inhibition; 1.3% of 310,000 active; AID 2642; CHO-K1 KCNQ1, FluxOR thallium flux fluorescence; stronger effect = higher value; B-score at 10 µM;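 active means compounds whose thallium flux B-score, printed positive for inhibition, exceeds three library SD while starting fluorescence stays within three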;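 further: channel opened by potassium depolarization with thallium stimulus after 20 min compound exposure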
KCNK9 block – blocks the human KCNK9 two-pore domain potassium channel; B-score at 10 µM; 1.2% of 310,000 active; HEK293 KCNK9, FluxOR thallium flux fluorescence; stronger effect = lower value;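 active means ratio B-score over 3 SD below the library mean, with starting fluorescence within 5 SD of its mean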;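 further: negative B-score means less thallium flux so channel inhibition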
* hit, by the source's call; i = inactive; . = no result shown.

SMILES	Kir21 block	KCNQ1 act	KCNK3 inh	hERG rescue	KCNQ1 inh	KCNK9 block
O=C(c1ccc(Cl)cc1)C1CCCN(Cc2cccn2-c2cccnc2)C1 (stereo not drawn)	-2.8	i	i	-8	i	i
CCOC(=O)C1=C(C)Nc2ccccc2N=C1NC(=O)Cc1ccc(Br)cc1	1.9	i	i	-5	i	i
CCn1c(SCC(=O)N2CCCc3ccccc32)nc2ccccc2c1=O	-3	i	i	-5	i	i
COc1ccc(C(=O)Nn2c(SCC(=O)c3ccccc3)nc3ccccc3c2=O)cc1	-0.07	i	i	-20	i	i
Cc1ccc(NS(=O)(=O)c2ccc3c(c2)C(=O)c2ccccc2C3=O)c(C)c1	.	.	i	.	.	.
COc1cc(C(=O)NCc2nnc(SCC(=O)Nc3nc4ccccc4s3)o2)cc(OC)c1OC	-0.35	i	i	-10	i	i
O=C(Cc1ccccc1)NC1CCN(Cc2ccccc2)CC1	0.96	i	i	-2	i	i
O=C(NCC(c1ccco1)N1CCc2ccccc2C1)c1ccc(Cl)cc1 (stereo not drawn)	-0.33	i	i	-12	i	i
CCOC(=O)c1c(C)cccc1OCC(N)=O	-1.2	i	i	6.2*	i	i
CN1C(=O)Cc2cc(S(=O)(=O)N3CCN(c4ccc(Cl)cc4)CC3)ccc21	-0.03	i	i	-4	i	i
O=C(CCC(=O)N1CCOc2ccc(Cl)cc21)NCCCN1CCN(c2ccccc2F)CC1	-2	i	i	-12	i	i
COc1ccc(C)cc1NC(=O)C(OC(=O)CNC(=O)c1cccc(F)c1)c1ccccc1 (stereo not drawn)	-0.13	i	i	-4	i	i
COc1cccc(-n2c(SC)nnc2-c2c[nH]c3ccccc23)c1	0.71	i	i	-8	i	i
O=C(C1Cc2ccccc2O1)N1CCCCC1 (stereo not drawn)	0.62	i	i	-2	i	i
COc1ccc(C2(C)CC(C)(C)Nc3ccccc32)cc1 (stereo not drawn)	-3.4	8*	i	-12	i	i
CCOc1ccccc1NC1=C(Cl)C(=O)N(c2ccccc2)C1=O	1.9	13*	i	-11	i	i
O=C(NC(=S)Nc1ccc(N2CCOCC2)c(Cl)c1)C(c1ccccc1)c1ccccc1	0.72	i	i	-6	6*	i
O=C1CCCN2N=C(SCC(=O)Nc3ccc([N+](=O)[O-])cc3)SC2=N1	-1.1	i	i	-5	i	i
CCN(Cc1ccccc1)C1CCN(Cc2ccc(SC)cc2)CC1	-4.6*	i	i	-9	i	i
CCOc1ccc(C2C(C(=O)c3ccco3)=C(O)C(=O)N2Cc2cccnc2)cc1 (stereo not drawn)	0.4	i	i	-9	i	i
COC(=O)/C=C1\S/C(=N\N=C\CC(=O)OC)NC1=O	0.09	i	i	-4	i	i
CCn1c(=O)n(CC)c2cc(S(=O)(=O)N3CCc4ccccc43)ccc21	-4.3*	i	i	-17	i	i
Cc1cccc(/C=N/NC(=O)c2cc(Br)ccc2O)n1	1.4	11*	i	0	i	i
CCCC(c1nnnn1C(C)(C)CC)N(Cc1ccco1)Cc1cc2ccc(OC)cc2[nH]c1=O (stereo not drawn)	-0.19	i	i	-10	i	-6.8*
CC(C)CC(=O)/C(=C\c1ccc(Cl)cc1Cl)n1cncn1	-8.2*	i	i	-24	i	i
SMILES	Kir21 block	KCNQ1 act	KCNK3 inh	hERG rescue	KCNQ1 inh	KCNK9 block
CC1(C)CC2(CCCN(CC(O)(c3ccccc3)c3ccccc3)C2)CCO1 (stereo not drawn)	-1.3	i	i	-18	i	i
O=C1C=CC(=O)c2c(O)c(N3CCN(CCO)CC3)c(Cl)c(O)c21	.	.	-11*	.	.	.
CCCOc1ccc(CN(C(=O)c2cccc(OC)c2)C2CCS(=O)(=O)C2)cc1 (stereo not drawn)	-1.8	i	i	-6	i	i
CCOC(=O)c1sc2nc(C)[nH]c(=S)c2c1C	-0.05	40*	i	1	i	i
O=C(Cn1cnc2ccccc21)c1ccccc1	0	i	i	5.0*	i	i
Cc1nnc(SCC(=O)Nc2ccc3c(c2)OCO3)[nH]c1=O	-0.46	i	i	-3	i	i
COc1ccc(NC(=O)c2ccc(Cl)c(S(=O)(=O)N3CCc4ccccc4C3)c2)cn1	-0.17	i	-10*	-13	i	i
COc1cccc(/C=C/C(=O)OCC(=O)Nc2ccc(Cl)cn2)c1	0.6	i	i	5.8*	i	i
CC[n+]1c(/C=C2/C=C(C)CC(C)C2)sc2ccccc21 (stereo not drawn)	1.5	i	i	-27	6*	i
O=C(Nc1cccnc1)c1cn(-c2ccccc2)nc1-c1cccs1	-0.23	i	i	-8	i	i
COc1ccc(S(=O)(=O)N2CCN=C2SCc2cccnc2)cc1	-0.9	i	i	-7	i	i
O=C(Nc1ccc(Oc2ccc(NC(=O)Nc3ccc([N+](=O)[O-])cc3)cc2)cc1)Nc1ccc([N+](=O)[O-])cc1	-0.97	i	i	-18	8*	i
O=C(Nc1cc(C(F)(F)F)ccc1Cl)C(NCc1ccccc1)c1ccccc1 (stereo not drawn)	-0.39	i	i	-21	11*	-7.1*
CCOc1ccc(C(=O)O[C@H]2[C@H](Cc3ccccc3)NS(=O)(=O)[C@H]3C[C@@H]4C=C[C@]23O4)cc1	.	.	i	.	.	.
Cc1ccc(N=Cc2cc(Br)cc(Cl)c2O)cc1	1.7	i	i	-5	i	i
CCOC(=O)c1c(N)sc2c(OCC)c(Br)ccc12	-0.32	i	i	0	i	i
CCn1c(SCc2ccc(C#N)cc2)nnc1-c1cccc(Cl)c1	-4.6*	i	i	-11	i	i
C=CCNCCOc1c(C)cc(C)cc1Cl	-2	i	i	-8	i	i
O=C(OCc1cccc([N+](=O)[O-])c1)c1ccc2ccccc2n1	1.6	i	i	5.2*	i	i
Cc1ccccc1C(=O)NNC(=S)NC(=O)c1ccc(Cl)cc1Cl	1.4	15*	i	-15	i	i
O=C(c1ccccc1)c1nnc(-c2ccccc2F)o1	-1.1	i	i	-5	i	i
O=C(CNC1CCCCCC1)Nc1ccc(N2CCCC2)cc1	-0.31	i	.	-11	i	i
Cc1ccc(Oc2c(C(N)=O)cc([N+](=O)[O-])cc2[N+](=O)[O-])cc1	-5.5*	i	i	-15	6*	i

Compound activity as filed in PubChem BioAssay.
